Experimental data from PubChem BioAssay AID463177 (The Scripps Research Institute Molecular Screening Center, 2010).
Calls of active or inactive are those of the source.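 Rule for the calls: active = apoptotic subG1 cells at or above 20% at some dose above 100 nM; inactive = subG1 cells below 20% at every dose.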

Experiment: apoptosis induction in parental HeLa cells, late-stage follow-up, counter-screen for Wee1 degradation inhibitor project, cell-based, FACS (AID 463177)
Details: PI FACS subG1 fraction, 20 h; G1 fraction: G1 phase cells, at 5 µM; G2 fraction: G2 phase cells, at 5 µM; S fraction: S phase cells, at 5 µM; subG1 cells, higher = apoptosis: at 5 µM (top of the series)
Procedure, shortened: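 Material: parental HeLa cells; times: compound exposure 20 h, then overnight ethanol fixation at -20 °C; detection: flow cytometry of propidium iodide DNA stain with RNase A, ethanol-fixed cells; read-out: Cell-cycle phase fractions (%), subG1 marking apoptosis; benchmarks: DMSO vehicle-treated cells as reference for fold change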

| SMILES | G1 fraction | G2 fraction | S fraction | subG1 cells, higher = apoptosis |
| --- | --- | --- | --- | --- |
| O=[N+]([O-])c1cccc2[nH]c(CNc3nc(N4CCOCC4)nc4c3ncn4-c3ccsc3)nc12 | 41.5% | 9.18% | 22.8% | 26.3% (active) |
| c1ccc2[nH]c(CNc3nc(N4CCOCC4)nc4c3ncn4-c3ccsc3)nc2c1 | 24.9% | 4.14% | 22.5% | 47.6% (active) |
